Test results: ChEMBL document CHEMBL1144138, “Cytotoxic terpenoids from the Formosan soft coral Nephthea brassica” (1999)
Values after ≈ are worked out from the molar mass of the structure shown.

Columns and labels:
Format in all cases: functional
A549 = assay: Cytotoxicity against human A549 cells after 6 days by MTT assay; details: A549, 144 h, read-out: ED50 (the source's name)
Outline: (§1)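 Cells were adapted to RPMI 1640 with 10% FCS and 1 mM […], then grown at 37 °C in 5% CO2. Seeding per well was 750 for A549, 750 for HT-29, 2000 for KB and 1500 for P-388. Three to eight concentrations spanning an 8- to 128-fold range were tested. After exposure, 1 mg/mL MTT was added for 4 h at 37 °C, formazan was dissolved in DMSO, and A540 was read. ED50 is the concentration giving 50% absorbance reduction versus untreated cells.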

P388 = assay: Cytotoxicity against mouse P388 cells after 3 days by MTT assay; details: P388, 72 h, read-out: ED50 (the source's name); outline: as §1
HT-29 = assay: Cytotoxicity against human HT-29 cells after 6 days by MTT assay; details: HT-29, 144 h, read-out: ED50 (the source's name); outline: as §1
KB = assay: Cytotoxicity against human KB cells after 3 days by MTT assay; details: 72 h, read-out: ED50 (the source's name); outline: as §1

SMILES: C/C1=C\CC/C(C)=C/[C@H](O)C(C(C)(C)O)CC/C(C)=C/CC1 (stereo partly specified)
- EC50 (A549): 0.71 µg/mL (≈ 2.32 µM)
- EC50 (P388): 1.8 µg/mL (≈ 5.87 µM)
- EC50 (HT-29): 1.02 µg/mL (≈ 3.33 µM)
- EC50 (KB): 0.23 µg/mL (≈ 0.75 µM)

SMILES: C/C1=C\CC/C(C)=C/CC(C(C)(C)O)CC/C(C)=C/CC1 (stereo unspecified) [NEPHTHENOL]
- EC50 (A549): 2.72 µg/mL (≈ 9.36 µM)
- EC50 (P388): 0.42 µg/mL (≈ 1.45 µM)
- EC50 (HT-29): 3.01 µg/mL (≈ 10.4 µM)
- EC50 (KB): 1.81 µg/mL (≈ 6.23 µM)

SMILES: C=C(C)[C@H]1C/C=C(\C)CC/C=C(\C)CC/C=C(\C)CC1 [CEMBRENE_A]
- EC50 (A549): 1.11 µg/mL (≈ 4.07 µM)
- EC50 (P388): 1.1 µg/mL (≈ 4.04 µM)
- EC50 (HT-29): 3.42 µg/mL (≈ 12.6 µM)
- EC50 (KB): 3.73 µg/mL (≈ 13.7 µM)

SMILES: CC(=O)OC(C)(C)C1CC/C(C)=C/CC/C(C)=C/CCC2=C[C@@H]1OC2=O (stereo partly specified) [BRASSICOLIDE ACETATE]
- EC50 (A549): 3.03 µg/mL
- EC50 (P388): 1.2 µg/mL
- EC50 (HT-29): 0.81 µg/mL
- EC50 (KB): 0.72 µg/mL

SMILES: C=C(C)[C@@H]1CC/C(C)=C/CC/C(C)=C/CC[C@]2(C)O[C@H]2C1 [EPOXYCEMBRENE A]
- EC50 (A549): 3.61 µg/mL (≈ 12.5 µM)
- EC50 (P388): 0.4 µg/mL (≈ 1.39 µM)
- EC50 (HT-29): 2.72 µg/mL (≈ 9.43 µM)
- EC50 (KB): 3.41 µg/mL (≈ 11.8 µM)

SMILES: C=C[C@]1(C)CC[C@H](C(=C)C)C[C@@H]1C(=C)C
- EC50 (A549): > 50 µg/mL
- EC50 (P388): 0.92 µg/mL (≈ 4.5 µM)
- EC50 (HT-29): > 50 µg/mL
- EC50 (KB): > 50 µg/mL

SMILES: C=C(C)C1CC[C@@]2(C)CCC[C@@](C)(OC(C)=O)[C@@H]2C1 (stereo partly specified)
- EC50 (A549): 0.12 µg/mL (≈ 0.454 µM)
- EC50 (P388): 2.44 µg/mL (≈ 9.23 µM)
- EC50 (HT-29): > 50 µg/mL
- EC50 (KB): > 50 µg/mL

SMILES: C=C(C)C1CC[C@@]2(C)CCC[C@@](C)(O)[C@@H]2C1 (stereo partly specified)
- EC50 (A549): > 50 µg/mL
- EC50 (P388): 3.86 µg/mL (≈ 17.4 µM)
- EC50 (HT-29): > 50 µg/mL
- EC50 (KB): > 50 µg/mL

SMILES: C/C1=C\CCC2=C[C@H](OC2=O)C(C(C)(C)O)CC/C(C)=C/CC1 (stereo partly specified) [BRASSICOLIDE]
- EC50 (A549): > 50 µg/mL
- EC50 (P388): 2.44 µg/mL (≈ 7.66 µM)
- EC50 (HT-29): 5.81 µg/mL (≈ 18.2 µM)
- EC50 (KB): 2.4 µg/mL (≈ 7.54 µM)
